Source: PubChem (several laboratories)
Only some compounds are listed: those with a hit (about 1.9% of all), similar ones and a draw of the others.
SR-BI HDL uptake = inhibitors of mouse SR-BI mediated HDL lipid uptake. Q61009. 320,000 compounds, 0.96% hits. AID 488896. inhibition, % at 12.5 µM. ldlA[mSR-BI] CHO cells, DiI-HDL uptake fluorescence, 3 h;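 active = mean replicate inhibition of at least 70% and a set share of replicates each scoring 70 or more; inconclusive = meets just one of the two criteria; inactive = fails both criteria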;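 note: 0% = median of neutral control wells and 100% = median of positive control wells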
Target sequence (Q61009 whole entry, looked up): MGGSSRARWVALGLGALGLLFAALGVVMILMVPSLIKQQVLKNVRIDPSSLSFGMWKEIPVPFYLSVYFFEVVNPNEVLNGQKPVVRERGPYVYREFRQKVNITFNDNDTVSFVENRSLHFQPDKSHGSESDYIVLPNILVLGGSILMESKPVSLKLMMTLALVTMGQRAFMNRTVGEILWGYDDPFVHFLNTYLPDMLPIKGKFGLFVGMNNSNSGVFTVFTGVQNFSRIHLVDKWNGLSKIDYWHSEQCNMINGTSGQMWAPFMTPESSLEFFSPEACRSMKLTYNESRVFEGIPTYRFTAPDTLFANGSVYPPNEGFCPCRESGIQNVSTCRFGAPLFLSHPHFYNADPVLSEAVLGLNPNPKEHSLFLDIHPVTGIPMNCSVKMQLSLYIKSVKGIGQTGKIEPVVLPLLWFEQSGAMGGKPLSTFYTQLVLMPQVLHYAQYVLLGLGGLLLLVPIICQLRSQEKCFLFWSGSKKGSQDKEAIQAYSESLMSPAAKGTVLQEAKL
Rin1 Abl inh = blocks binding of human Rin1 to Abl; P00519+Q13671; TR-FRET Rin1/Abl binding, biochemical; inhibition, % at 7.35 µM; 360,000 compounds, 0.4% hits; AID 588664; in the data active = inhibition above about 5%, passing the limit was not always enough
SR-BI uptake up = SR-BI HDL lipid transfer activation. CHO ldlA[mSR-BI] cells, DiI-HDL uptake fluorescence, 3 h; 100 = double the neutral-control signal. activation, % at 12.5 µM. 320,000 compounds, 0.096% hits. AID 504775;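 active = mean replicate activation of at least 60% and every replicate at or above 60%; inconclusive = mean or all-replicate condition met, but not both; inactive = mean below 60% and not all replicates reaching 60%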;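 note: 0% = median plate neutral-control signal and 100% = twice that signal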
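Test system: SR-BI-overexpressing, LDLR-lacking CHO cells; Also added: labelled HDL, 10 µg/mL; Measured by: bottom-read cell fluorescence after medium removal, ex 550/em 595 nm; Timing: 3 h uptake period with compound, 37 °C; Buffer or medium: F12, 0.5% BSA, 25 mM HEPES; Doses: single compound concentration, delivered by pin transfer.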
GRK2 aptamer HTS = human GRK2 inhibition via aptamer displacement | P25098 | bead flow cytometry, FAM-aptamer displacement from GRK2 | inhibition of aptamer binding, % at 10 µM | 330,000 compounds, 0.59% hits | AID 488847;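 active = inhibition of aptamer binding above 40%, roughly 3 SD of noise, on plates passing a quality check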;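 note: median bead fluorescence of bound FAM aptamer so fluorescent compounds give negative values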
GRK2 inh confirm = confirmation of human GRK2 inhibitors displacing RNA aptamer; shares compounds with GRK2 aptamer HTS; 2,000 compounds, 4% hits; aptamer displacement, % at 10 µM; AID 504451; bead-bound GRK2, FAM-aptamer displacement, flow cytometry;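 active = aptamer displacement above 40%, near three times the noise of non-fluorescent compounds, on plates passing quality checks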;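 note: negative values mostly reflect intrinsic compound fluorescence rather than true enhancement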
FAM quench CP1 = aptamer fluorescence quenching in GRK2 counter-screen | fluorescence response (% of DMSO), % at 10 µM | Carboxyfluorescein RNA aptamer on beads, flow cytometry quenching; hits give low values | AID 504580 | shares compounds with GRK2 aptamer HTS | 2,000 tested, under 10 active;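 active = compounds that quench the bead-bound fluorescent RNA probe, cutting fluorescence to under half of the solvent control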;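 note: counterscreen run without GRK2 so only probe quenching by compound is measured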
GRK2 confirm 2 = human GRK2 inhibition confirmation, cherry pick 2; shares compounds with GRK2 aptamer HTS; bead-bound GRK2, FAM-aptamer displacement, flow cytometry; inhibition of aptamer binding, % at 10 µM; 360 tested, under 10 active; AID 504782;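 active = inhibition of aptamer binding above 40%, about triple the noise seen with nonglowing compounds, on plates passing quality control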;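 note: negative values mostly come from compounds that fluoresce themselves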
FAM quench CP2 = quenches fluorescent RNA aptamer, GRK2 hit artifact | 360 tested, under 10 active | AID 588494 | shares compounds with GRK2 aptamer HTS | carboxyfluorescein RNA aptamer beads, flow cytometry quenching; hits give low values | fluorescence response vs DMSO, % at 10 µM;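 active = response vs DMSO under 50%, meaning signal dropped by over half, treated as fluorescence quencher; inconclusive = no clear call, values can overlap the other calls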;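 note: labelled aptamer on streptavidin beads without GRK2 as a quench counter-screen; 100% = bead fluorescence of DMSO wells and lower means quenching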
Numbers without * were called inactive; ? = inconclusive; nt = not tested or not shown.

SMILES	SR-BI HDL uptake	Rin1 Abl inh	SR-BI uptake up	GRK2 aptamer HTS	GRK2 inh confirm	FAM quench CP1	others
Cn1c(C(=O)N[C@@H](C(=O)O)c2ccccc2)cc2cc(F)ccc21	21	1	-21	64*	2	99
COc1ccccc1CNC(=O)[C@H](C)NC(=O)C1CCN(C(=O)[C@@H]2CCCN2C(=O)OC(C)(C)C)CC1	-13	2	13	3	nt	nt
CSc1ccc(Cl)c(C(=O)N2CCN(c3ncccn3)CC2)c1	-17	4	17	43*	nt	nt	GRK2 confirm 2=9;FAM quench CP2=101
CC(C)C(=O)c1c(C(C)C)nn2ccccc12	1	0	-1	0	1	99
COc1ccccc1N(CC(=O)NCc1ccco1)S(=O)(=O)c1ccc(C)cc1	nt	0	nt	46*	23	99
CN(C)CCCCOc1ccc(Br)cc1Cl	-7	-6	7	0	nt	nt
Cc1oc2c(c(C)cc3oc(=O)c(CC(=O)NCCCN4CCCC4=O)c(C)c32)c1C	16	-7	-16	6	0	94
CCOC(=O)CCCCCC(=O)Nc1ccc2c(c1)C(=O)N([C@H](C)CO)C[C@@H](C)[C@H](CN(C)Cc1ccc3c(c1)OCO3)O2	33	5	-33	1	nt	nt
Cc1ccc(-c2cc(C(=O)Nc3ccncc3)c3ccccc3n2)cc1	50	-3	-50	0	nt	nt
N/C(=N\OC(=O)c1ccc([N+](=O)[O-])cc1)c1cccnc1	-49	1	49	0	nt	nt
O=C(CN1C(=O)NC2(CCCC2)C1=O)Nc1cc(S(=O)(=O)N2CCCCC2)ccc1Cl	-10	3	10	0	nt	nt
O=C(O)c1ccc2c(c1)[C@@H]1C=CC[C@@H]1[C@H](c1ccccn1)N2	-8	21*	8	42*	23	101
CCC/C=C/c1ccc(CN2C(C)C(=O)N(Cc3cn(CCC4OCCO4)nn3)CCS2(=O)=O)cc1 (stereo not drawn)	nt	-1	nt	nt	nt	nt
Nc1cc(C(=O)OCC(=O)N2CCOCC2)ccc1Cl	6	-2	-6	58*	-1	99
NS(=O)(=O)c1cc(C(=O)NC2CCSc3ccccc32)ccc1Cl (stereo not drawn)	5	1	-5	51*	18	96
COC(=O)C(N)Cc1ccc(O)c(O)c1 (stereo not drawn)	-28	1	28	3	nt	nt
COC(=O)NCc1ccc(S(=O)(=O)N2CCOCC2)cc1	-26	-5	26	72*	2	95
CCn1cc([N+](=O)[O-])c(=O)c2cc(F)c(N3CCOCC3)cc21	2	0	-2	64*	0	98
CCOC(=O)c1cc2c(C)n(-c3ccc(N(C)C)cc3)c(C)c2cc(C(=O)OCC)c1=O	4	-3	-4	69*	0	103
CCCC(=O)Nc1nnc(SCC)s1	-5	-2	5	100*	nt	nt	GRK2 confirm 2=-16;FAM quench CP2=102
O=C(COc1ccccc1)Nc1cccc(-c2ccc(N3CCOCC3)nn2)c1	10	1	-10	0	1	94
CCOC(=O)C1(C)CCCN(C(=O)c2cc(C)oc2C)C1 (stereo not drawn)	nt	5	nt	nt	nt	nt
O=C(Oc1cc(=O)oc2ccccc12)c1ccccc1	1	-1	-1	100*	-1	92
CCCCN(C(=O)CSc1nnc(-c2ccc(OC)cc2)n1CC)c1c(N)n(Cc2ccccc2)c(=O)[nH]c1=O	10	3	-10	88*	-1	100
COc1ccccc1N1CCN(CC(=O)Nc2ccc(Cl)c(C(F)(F)F)c2)CC1	-6	1	6	0	nt	nt
COC(=O)c1cc(=O)nc(NN=Cc2ccc(OC)cc2)s1	nt	2	nt	nt	nt	nt
O=C(CCc1nc2ccccc2c(=O)[nH]1)Nc1ccc(F)c([N+](=O)[O-])c1	7	-2	-7	46*	1	108
COC(=O)c1[nH]c2c(c1C)C(=O)CCC2	4	4	-4	19	1	93
Cc1c(/C=N\NC(=O)c2c[nH]c3ccccc23)cnn1C	-22	0	22	99*	-2	91
Cc1ccc(Cn2c(Cc3ccccc3)nc3ccccc32)cc1	5	2	-5	96*	1	95
